How the values were obtained:
[1] = target: P2Y purinoceptor 12 (Homo sapiens, UniProt Q9H244); test: Displacement of [33P]ADP from human recombinant P2Y12 receptor expressed in CHO cells; assay type: cell-based
Summary of the method: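 Washed membranes from CHO cells expressing synthetic human P2Y12, incubated 1 h at room temperature with 0.2 nM 33P-MeSADP in 50 mM Tris/100 mM NaCl/1 mM EDTA. Compound was tested as a 7-point 3-fold series in triplicate. Nonspecific binding was defined with 300 nM 2-MeSADP, followed by filtration.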

[2] = Antiplatelet aggregation activity against adenosine diphosphate-induced human platelet rich plasma assessed as inhibition of platelet aggregation by turbidimetric method; assay type: functional; conditions: Homo sapiens, Platelet, Plasma
Summary of the method: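 Human PRP, prepared by two-step centrifugation and adjusted to 330 000 platelets/μL with PPP. Compound was preincubated 5 min at 37 °C in 0.5% DMSO, then 20 μM ADP was added. OD626 was read kinetically for 15 min at 37 °C with mixing between reads.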

[3] = test system: Platelet; test: Relative potency, ratio of IC50 for drug to IC50 for AZD-6140 for platelet aggregation in human platelet rich plasma; assay type: functional

P2Y purinoceptor 12, sequence (Q9H244 whole entry): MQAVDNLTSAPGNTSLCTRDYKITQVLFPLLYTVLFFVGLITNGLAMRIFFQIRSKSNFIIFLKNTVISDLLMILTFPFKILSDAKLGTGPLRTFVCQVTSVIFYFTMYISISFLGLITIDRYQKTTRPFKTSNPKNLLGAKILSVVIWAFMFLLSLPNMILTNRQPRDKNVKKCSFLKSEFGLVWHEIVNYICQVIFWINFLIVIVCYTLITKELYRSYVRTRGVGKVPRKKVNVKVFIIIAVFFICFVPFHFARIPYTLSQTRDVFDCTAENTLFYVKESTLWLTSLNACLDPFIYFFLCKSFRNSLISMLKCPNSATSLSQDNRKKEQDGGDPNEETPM

Ki [1] | IC50 [2] | SMILES | Ratio IC50 [3]
10 nM | 2800 nM | CCOC(=O)N1CCN(C(=O)[C@H](CCC(=O)O)NC(=O)c2cc(N3CCC(N)CC3)cc(-c3ccccc3)n2)CC1 | 8.1
20 nM | 3700 nM | CCCCOC(=O)N1CCN(C(=O)[C@H](CCC(=O)O)NC(=O)c2cc(OC3CCN(C(=O)OCC)CC3)cc(-c3ccccc3)n2)CC1 | 5.9
15 nM | 3900 nM | CCCCCOC(=O)N1CCN(C(=O)[C@H](CCC(=O)O)NC(=O)c2cc(N3CCC(OC)CC3)cc(-c3ccccc3)n2)CC1 | 3
10 nM | 880 nM | CCCCOC(=O)N1CCN(C(=O)[C@H](CCC(=O)O)NC(=O)c2cc(OC3CCN(C(C)C)CC3)cc(-c3ccccc3)n2)CC1 | 0.75
1.3 nM | 1300 nM | CCCCCOC(=O)N1CCN(C(=O)[C@H](CCC(=O)O)NC(=O)c2cc(OCC3CCN(C(C)=O)CC3)cc(-c3ccccc3)n2)CC1 | 1.8
7.5 nM | 8900 nM | CCCCCOC(=O)N1CCN(C(=O)[C@H](CCC(=O)O)NC(=O)c2cc(C(N)=O)cc(-c3ccccc3)n2)CC1 | 9
2.8 nM | 1200 nM | CCCCOC(=O)N1CCN(C(=O)[C@H](CCC(=O)O)NC(=O)c2cc(OC3CCN(C(C)=O)CC3)cc(-c3ccccc3)n2)CC1 | 1.1
8.6 nM | 420 nM | CCCCCOC(=O)N1CCN(C(=O)[C@H](CCC(=O)O)NC(=O)c2cc(C(=O)N(C)CCCN(C)C)cc(-c3ccccc3)n2)CC1 | 0.96
6.9 nM | 3900 nM | CCCCOC(=O)N1CCN(C(=O)[C@H](CCC(=O)O)NC(=O)c2cc(OC3CCCNC3)cc(-c3ccccc3)n2)CC1 (some centres not stated) | 1.8
7 nM | 480 nM | CCCCCOC(=O)N1CCN(C(=O)[C@H](CCC(=O)O)NC(=O)c2cc(OC3CCN(C(C)C)CC3)cc(-c3ccccc3)n2)CC1 | 0.68
3.7 nM | 3100 nM | CCCCCOC(=O)N1CCN(C(=O)[C@H](CCC(=O)O)NC(=O)c2cc(CCC(=O)N3CCOCC3)cc(-c3ccccc3)n2)CC1 | 2.4
11 nM | 2100 nM | CCCCCOC(=O)N1CCN(C(=O)[C@H](CCC(=O)O)NC(=O)c2cc(OC(=O)N3CCCCC3)cc(-c3ccccc3)n2)CC1 | 1.3
11 nM | 7300 nM | CCCCCCOC(=O)N1CCN(C(=O)[C@H](CCC(=O)O)NC(=O)c2cc(NCCOC)cc(-c3ccccc3)n2)CC1 | 9.6
2.4 nM | 3200 nM | CCCCOC(=O)N1CCN(C(=O)[C@H](CCC(=O)O)NC(=O)c2cc(NCCOC)cc(-c3ccccc3)n2)CC1 | 2.4
2.8 nM | 910 nM | CCCCCOC(=O)N1CCN(C(=O)[C@H](CCC(=O)O)NC(=O)c2cc(C(=O)N3CCCCC3)cc(-c3ccccc3)n2)CC1 | 2.2
1.7 nM | 320 nM | CCCCCOC(=O)N1CCN(C(=O)[C@H](CCC(=O)O)NC(=O)c2cc(C(=O)N3CCN(C(C)=O)CC3)cc(-c3ccccc3)n2)CC1 | 0.48
12 nM | 1300 nM | CCCCCOC(=O)N1CCN(C(=O)[C@H](CCC(=O)O)NC(=O)c2cc(OCC3CCN(C(=O)COC)CC3)cc(-c3ccccc3)n2)CC1 | 1.3
2.6 nM | 630 nM | CCCCCOC(=O)N1CCN(C(=O)[C@H](CCC(=O)O)NC(=O)c2cc(C(=O)N(C)CCCOC)cc(-c3ccccc3)n2)CC1 | 1.4
3.3 nM | 1000 nM | CCCCCOC(=O)N1CCN(C(=O)[C@H](CCC(=O)O)NC(=O)c2cc(CCCCN(C)C)cc(-c3ccccc3)n2)CC1 | 1
11 nM | 1800 nM | CCCCOC(=O)N1CCN(C(=O)[C@H](CCC(=O)O)NC(=O)c2cc(OCC3CCCCN3)cc(-c3ccccc3)n2)CC1 (some centres not stated) | 2
20 nM | 7900 nM | CCCCOC(=O)N1CCN(C(=O)[C@H](CCC(=O)O)NC(=O)c2cc(OCCO)cc(-c3ccccc3)n2)CC1 | 5.1
2.5 nM | 1000 nM | CCCCOC(=O)N1CCN(C(=O)[C@H](CCC(=O)O)NC(=O)c2cc(OCCC3CCCNC3)cc(-c3ccccc3)n2)CC1 (some centres not stated) | 0.67
12 nM | 13000 nM | CCCCCOC(=O)N1CCN(C(=O)[C@H](CCC(=O)O)NC(=O)c2cc(NCCC)cc(-c3ccccc3)n2)CC1 | 14
5.8 nM | 530 nM | CCCCCOC(=O)N1CCN(C(=O)[C@H](CCC(=O)O)NC(=O)c2cc(C(=O)N3CCN(C)CC3)cc(-c3ccccc3)n2)CC1 | 0.72
4.1 nM | 5600 nM | CCCCCOC(=O)N1CCN(C(=O)[C@H](CCC(=O)O)NC(=O)c2cc(NC(=O)CN(C)C)cc(-c3ccccc3)n2)CC1 | 6.4

The next lines start with the molecule.

SMILES | Ki [1] | IC50 [2] | Ratio IC50 [3]
CCCCCOC(=O)N1CCN(C(=O)[C@H](CCC(=O)O)NC(=O)c2cc(OCC3CCN(S(=O)(=O)CC)CC3)cc(-c3ccccc3)n2)CC1 | 7.4 nM | 2800 nM | 1.9
CCCCOC(=O)N1CCN(C(=O)[C@H](CCC(=O)O)NC(=O)c2cc(O)cc(-c3ccccc3)n2)CC1 | 31 nM | 8800 nM | 9.7
CCCOc1cc(C(=O)N[C@@H](CCC(=O)O)C(=O)N2CCN(C(=O)OCC)CC2)nc(-c2ccccc2)c1 | 120 nM | 36000 nM | 46
CCCCOC(=O)N1CCN(C(=O)[C@H](CCC(=O)O)NC(=O)c2cc(OCCCC)cc(-c3ccccc3)n2)CC1 | 35 nM | 27000 nM | 18
CCCCOC(=O)N1CCN(C(=O)[C@H](CCC(=O)O)NC(=O)c2cc(OC(=O)N(C)CC3CCOCC3)cc(-c3ccccc3)n2)CC1 | 1.5 nM | 590 nM | 0.87
CCCCOC(=O)N1CCN(C(=O)[C@H](CCC(=O)O)NC(=O)c2cc(OC3CCOCC3)cc(-c3ccccc3)n2)CC1 | 10 nM | 4100 nM | 6.3
CCCCCOC(=O)N1CCN(C(=O)[C@H](CCC(=O)O)NC(=O)c2cc(C(=O)N(C)CCCC)cc(-c3ccccc3)n2)CC1 | 5.8 nM | 1800 nM | 3.3
CCCCCOC(=O)N1CCN(C(=O)[C@H](CCC(=O)O)NC(=O)c2cc(C(=O)NC)cc(-c3ccccc3)n2)CC1 | 10 nM | 6800 nM | 9.7
CCCCCOC(=O)N1CCN(C(=O)[C@H](CCC(=O)O)NC(=O)c2cc(N3CCCCC3)cc(-c3ccccc3)n2)CC1 | 5.5 nM | 16000 nM | 18
CCCCOC(=O)N1CCN(C(=O)[C@H](CCC(=O)O)NC(=O)c2cc(OCCCCO)cc(-c3ccccc3)n2)CC1 | 4.9 nM | 4500 nM | 6.7
CCCCOC(=O)N1CCN(C(=O)[C@H](CCC(=O)O)NC(=O)c2cc(OCCCOC)cc(-c3ccccc3)n2)CC1 | 5.9 nM | 2200 nM | 3.9
CCCCCCOC(=O)N1CCN(C(=O)[C@H](CCC(=O)O)NC(=O)c2cc(OCC3CCNCC3)cc(-c3ccccc3)n2)CC1 | 4.5 nM | 640 nM | 1.3
CCCCCOC(=O)N1CCN(C(=O)[C@H](CCC(=O)O)NC(=O)c2cc(C(=O)N(C)C3CCN(C)CC3)cc(-c3ccccc3)n2)CC1 | 11 nM | 350 nM | 0.83
CCOC(=O)N1CCN(C(=O)[C@H](CCC(=O)O)NC(=O)c2cc(N3CCC(CO)CC3)cc(-c3ccccc3)n2)CC1 | 54 nM | 19000 nM | 22
CCCCCCOC(=O)N1CCN(C(=O)[C@H](CCC(=O)O)NC(=O)c2cc(OCCN)cc(-c3ccccc3)n2)CC1 | 8.4 nM | 4500 nM | 7.9
CCCCCOC(=O)N1CCN(C(=O)[C@H](CCC(=O)O)NC(=O)c2cc(NC(=O)NCC3CCNCC3)cc(-c3ccccc3)n2)CC1 | 1.4 nM | 5600 nM | 3.8
CCCCCOC(=O)N1CCN(C(=O)[C@H](CCC(=O)O)NC(=O)c2cc(CCC(=O)N(C)C)cc(-c3ccccc3)n2)CC1 | 2.1 nM | 2900 nM | 2.7
CCCCCOC(=O)N1CCN(C(=O)[C@H](CCC(=O)O)NC(=O)c2cc(N3CCC(COCCC)CC3)cc(-c3ccccc3)n2)CC1 | 22 nM | 8900 nM | 12
CCCCOC(=O)N1CCN(C(=O)[C@H](CCC(=O)O)NC(=O)c2cc(OC(=O)N(C)C3CCOC3)cc(-c3ccccc3)n2)CC1 (some centres not stated) | 1.8 nM | 520 nM | 0.63
CCCCCOC(=O)N1CCN(C(=O)[C@H](CCC(=O)O)NC(=O)c2cc(NC(=O)OCCCN)cc(-c3ccccc3)n2)CC1 | 1.9 nM | 5700 nM | 3.9
CCCCCOC(=O)N1CCN(C(=O)[C@H](CCC(=O)O)NC(=O)c2cc(C(=O)NC3CCOCC3)cc(-c3ccccc3)n2)CC1 | 4.6 nM | 5600 nM | 10
CCCCCOC(=O)N1CCN(C(=O)[C@H](CCC(=O)O)NC(=O)c2cc(OC(=O)N(C)C)cc(-c3ccccc3)n2)CC1 | 5.5 nM | 2900 nM | 1.7
CCCCCOC(=O)N1CCN(C(=O)[C@H](CCC(=O)O)NC(=O)c2cc(NC(=O)C(F)(F)F)cc(-c3ccccc3)n2)CC1 | 9.1 nM | 8200 nM | 8.2
CCCCCOC(=O)N1CCN(C(=O)[C@H](CCC(=O)O)NC(=O)c2cc(OCC)cc(-c3ccccc3)n2)CC1 | 7.9 nM | 17000 nM | 23

— ChEMBL document CHEMBL1157562, “Piperazinyl glutamate pyridines as potent orally bioavailable P2Y12 antagonists for inhibition of platelet aggregation” (J Med Chem, 2010)
